Screening results deposited in PubChem BioAssay by The Scripps Research Institute Molecular Screening Center.
An excerpt weighted towards active compounds, which were near 2.9% of everything screened.
OX1R antag-1 – antagonists of human orexin 1 receptor (OX1R); 330,000 tested, 1.8% active; inhibition, % at 6.6 µM; AID 485270; O43613; OX1R-expressing cells, FRET antagonist read-out; in the data active = inhibition mostly above about 38%, no sharp cut-off; inactive = mostly below about 40%
Target sequence (O43613 whole entry, looked up): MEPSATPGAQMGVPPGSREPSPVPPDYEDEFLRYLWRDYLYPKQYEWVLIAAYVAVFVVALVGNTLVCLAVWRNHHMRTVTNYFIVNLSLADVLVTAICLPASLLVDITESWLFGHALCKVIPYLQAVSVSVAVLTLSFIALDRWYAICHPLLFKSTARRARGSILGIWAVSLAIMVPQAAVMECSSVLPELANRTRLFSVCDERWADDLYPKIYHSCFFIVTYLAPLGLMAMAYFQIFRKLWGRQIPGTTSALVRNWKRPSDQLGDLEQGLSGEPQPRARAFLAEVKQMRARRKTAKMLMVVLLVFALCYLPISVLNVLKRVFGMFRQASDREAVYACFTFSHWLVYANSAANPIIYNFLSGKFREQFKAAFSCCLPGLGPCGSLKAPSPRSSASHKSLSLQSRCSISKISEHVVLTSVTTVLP
CHO parental Ca – counter-screen: ATP calcium response change in parental CHO cells | AID 463079 | inhibition, % at 5.6 µM | 330,000 tested, 0.63% active | parental CHO-K1, ATP-induced calcium, Fluo-8 fluorescence;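 active = inhibition above that plate's mean sample inhibition plus 3 SD, cut at about 26% in these data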
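material = parental CHO cells | also added = ATP as calcium-mobilizing challenge | dosing = single point at 5.6 µM | detection = intracellular calcium via Fluo-8 no-wash fluorescent dye | read-out = % inhibition | benchmarks = low control ATP plus DMSO, high control DMSO only | repeats = one well per compound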
CHO-K1 Ca PAM – counter-screen for M1 PAMs: effect in parental CHO-K1 cells; activation, % at 3 µM; AID 602247; ATP EC20, Fluo-8 calcium fluorescence; 0% at ATP EC20, 100% at ATP max; 360,000 tested, 0.02% active;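 active = activation above the run cutoff, the mean activation of all test compounds plus 3 SD, cut at about 40% in these data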;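 note: peak over basal fluorescence ratio in a 140 s read after ATP addition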
M1 ag parental – nonselective activator or artifact in parental CHO-K1 cells. Fluo-8 calcium fluorescence; scaled to maximal ATP response, vehicle zero. activation, % at 3 µM. 360,000 tested, 0.48% active. AID 602248; in the data active = activation above about 15%;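 note: untransfected CHO-K1 host cells lacking M1 receptor as counterscreen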
OX1R antag-2 – blocks the human orexin 1 receptor. CHO/OX1R cells, Fluo-8 calcium fluorescence, orexin A. 330,000 tested, 0.43% active. AID 434989. inhibition, % at 5 µM. O43613;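 active = inhibition above its plate's threshold, mean inhibition of all tested compounds on the plate plus 3 SD, cut at about 37% in these data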
CHO-K1 Ca antag – M1 antagonist counterscreen hit in parental CHO-K1 cells; ATP-induced calcium, Fluo-8 fluorescence; inhibition, % at 3 µM; 360,000 tested, 0.6% active; AID 602250;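 active = inhibition above a per-plate cutoff, the plate's mean sample inhibition plus 3 SD, cut at about 24% in these data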
Of the large screens only hits and unclear results are named; the others gave an inactive call.

Oc1ccc(O)c(/C(=N/Nc2ccccc2)c2ccccc2)c1	none (no result: CHO-K1 Ca PAM, M1 ag parental, CHO-K1 Ca antag)
O=C(NCCC(=O)N1CCCC1)c1ccccc1Cl	none
COc1ccccc1S(=O)(=O)N(C)C[C@H]1Oc2cc(C#CCC3CCCC3)ccc2S(=O)(=O)N([C@H](C)CO)C[C@H]1C	none (no result: OX1R antag-1, CHO parental Ca, OX1R antag-2)
CSc1ccc(/C=N/N(C)S(=O)(=O)c2ccc(C)cc2)cc1	CHO parental Ca 63
C=CCN1N=C(c2ccc(NC(=O)c3ccccc3)cc2)CSC1=O	CHO parental Ca 47.4
Oc1ccc(Oc2ccc3c(C(F)(F)F)cc(C(F)(F)F)nc3n2)cc1	CHO parental Ca 48.5
O=C(CCc1ccccc1)c1nnc(-c2ccccc2)o1	none
COc1ccc(S(=O)(=O)N(C(=O)c2ccco2)c2cc3sc(=O)oc3c3ccccc23)cc1	CHO parental Ca 66, OX1R antag-2 60
CC(C)(C)NC(=O)c1ccc2nsnc2c1	OX1R antag-1 67
O=C(NNC(=O)C1CCCC1)c1cc([N+](=O)[O-])cc([N+](=O)[O-])c1	OX1R antag-1 38
CCOC(=O)c1ccc(NC(=O)c2cc3c(s2)CCC3)cc1	OX1R antag-1 69.7
O=C(CNC(=O)c1cc(Cl)cc([N+](=O)[O-])c1)NC1CC1	OX1R antag-1 48
Cc1cc(C)c(NS(=O)(=O)c2ccccc2)c(C)n1	none (no result: OX1R antag-1, CHO parental Ca, OX1R antag-2)
Cc1[nH]c2ccccc2c1SCCNC(=O)c1ccc(Br)o1	OX1R antag-1 66
CC1=Nc2cc([N+](=O)[O-])ccc2NC(C)(C)C1	none
CCOC(=O)[C@H]1[C@H]2COc3ccccc3[C@@H]2N2C(=O)CN(Cc3ccc(C)cc3)C(=O)[C@@]12C	none
CCOc1ccc(Cl)cc1-c1cc(C(=O)Nc2ccc(F)cc2)[nH]n1	none (no result: OX1R antag-1, CHO parental Ca, OX1R antag-2)
O=C(CCN1CCN(c2ccccc2)CC1)N/N=C/c1ccc([N+](=O)[O-])o1	OX1R antag-1 71
COc1ccc(CN2CCNC(=O)C2CC(=O)N(C)CCCN2CCOCC2)cc1C (centres undefined)	none
CC(C)n1c(-c2ccco2)csc1=Nc1cccnc1	OX1R antag-1 74, CHO parental Ca 48
CC(=O)N(c1ccc2oc(=O)sc2c1)S(=O)(=O)c1ccccc1	none
CCOC(=O)c1c(-c2ccccc2)csc1NC(=O)CCN1C(=O)c2ccccc2C1=O	none
COc1ccc(Cl)cc1NC(=O)NCC1CCN(Cc2cc(C)ccc2C)CC1	M1 ag parental 16
CN(C(=O)COc1ccc(Oc2ccccc2)cc1)C1CCS(=O)(=O)C1 (centres undefined)	none
Cc1cccc(C(=O)NC(=S)NNC(=O)c2ccccc2Cl)c1	M1 ag parental 71
Cc1cccc(-c2noc(CN(C)S(=O)(=O)c3cc(Cl)ccc3Cl)n2)c1	none
COc1ccccc1C1NC(=O)NC(C)=C1C(=O)OCC1CCCCC1 (centres undefined)	none (no result: OX1R antag-1, CHO parental Ca, OX1R antag-2)
O=C1OC(Nc2cc(Br)cc3cccnc23)c2ccccc21 (centres undefined)	OX1R antag-1 61.9
O=[N+]([O-])c1ccc(NN=Cc2ccccc2O)nc1	none (no result: OX1R antag-1, CHO parental Ca, OX1R antag-2)
CCc1nc2ccc(C(=O)Nc3cccc(OCC(=O)N(C)C)c3)cn2c1N(C)C(=O)c1ccncc1	none (no result: OX1R antag-1, CHO parental Ca, OX1R antag-2)
O=C(Nc1cccc(O)c1)c1noc2c1CCc1ccccc1-2	OX1R antag-1 36.6
CSc1cccc(N2CC(C(=O)N(Cc3nnc(-c4ccccc4Cl)o3)C3CC3)CC2=O)c1 (centres undefined)	OX1R antag-1 58.3
COc1ccc(Cc2nc3ccccc3[nH]2)cc1OC	CHO-K1 Ca antag 46.5
COc1cccc(NC(=O)N(C)C[C@H]2Oc3cc(Br)ccc3S(=O)(=O)N([C@H](C)CO)C[C@H]2C)c1	CHO-K1 Ca antag 28 (no result: OX1R antag-1, CHO parental Ca, OX1R antag-2)
O=C(CSc1nncn1-c1ccccc1)N1CCCC1	none
CC(=O)Nc1ccc(-c2ccnc3c2CC(C)(C(=O)Nc2ccc4c(c2)OCO4)O3)cc1 (centres undefined)	none (no result: OX1R antag-1, CHO parental Ca, OX1R antag-2)
CC1CN(c2nc3c(c(=O)n(Cc4ccc(Cl)cc4)c(=O)n3C)n2C)CC(C)O1 (centres undefined)	CHO-K1 Ca antag 27.7
COc1ccc(S(=O)(=O)N(C(=O)C(C)C)c2ccc3oc(=O)sc3c2)cc1	none
CC1(C(=O)Nc2ccc3ccccc3c2)CCC(=O)N1CC(F)(F)F (centres undefined)	CHO-K1 Ca antag 32 (no result: OX1R antag-1, CHO parental Ca, OX1R antag-2)
Cc1cc(C)nc(N/N=C/c2cn[nH]c2-c2ccc(F)cc2)n1	M1 ag parental 18.2
